APJ ag: agonists of human APJ apelin receptor. CHO-K1 APJ PathHunter beta-arrestin, luminescence; 0% DMSO wells, 100% apelin. P35414. activation, % at 20 µM. 330,000 compounds, 0.11% hits;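 active = activation more than six SD over the plate average, tested at 20 µM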
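Material: CHO-K1 APJ beta-arrestin complementation cell line; Input: cell density 1000 per well; Incubation: compound stimulation 90 min at 25 °C, detection 60 min; Signal: luminescence from split beta-galactosidase complementation, Galacton Star/Emerald II substrate; Controls: DMSO-only wells as negative, 10 nM Apelin-13 as positive control.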
APJ antagonist: APJ receptor antagonism; P35414; CHO-K1 APJ beta-arrestin complementation, luminescence; inhibition, % at 20 µM; 330,000 compounds, 0.32% hits;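 active = inhibition above about 40% at 20 µM, limit read from the data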;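 also: cells challenged with 10 nM apelin-13 agonist together with compound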
CCR6 antagonist: blocks CCL20-driven beta-arrestin recruitment at human CCR6. inhibition, % at 20 µM. 340,000 compounds, 0.49% hits. P51684. CHO-K1 CCR6 PathHunter beta-arrestin, luminescence, CCL20-stimulated;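 active = compounds whose inhibition of the agonist-driven luminescence signal at 20 µM reaches about 50%, limit read from the data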;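 also: cells stimulated with CCL20 at 14 nM final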
CXCR6 inh: inhibitors of human CXCR6 receptor. O00574. CHO-K1 PathHunter CXCR6 beta-arrestin, luminescence. inhibition, % at 20 µM. 360,000 compounds, 0.36% hits. AID 602244; in the data active = inhibition above about 34%, passing the limit was not always enough;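 also: antagonist mode with CXCL16 agonist at 10 nM final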
Target sequence (O00574 whole entry, looked up): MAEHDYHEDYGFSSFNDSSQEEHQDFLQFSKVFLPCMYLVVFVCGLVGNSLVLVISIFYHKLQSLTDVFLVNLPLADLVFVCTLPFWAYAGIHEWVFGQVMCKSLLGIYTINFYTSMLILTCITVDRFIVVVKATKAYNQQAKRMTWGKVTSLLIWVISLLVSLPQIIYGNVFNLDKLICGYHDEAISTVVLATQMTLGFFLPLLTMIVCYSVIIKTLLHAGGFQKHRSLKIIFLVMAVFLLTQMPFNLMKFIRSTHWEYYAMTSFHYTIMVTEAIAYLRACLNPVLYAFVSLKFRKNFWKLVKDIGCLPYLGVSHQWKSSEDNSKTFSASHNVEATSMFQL
EBI2 antag: blocks human EBI2 receptor beta-arrestin signaling | P32249 | EBI2 beta-arrestin recruitment, luminescence, 7a,25-OHC stimulated | inhibition, % at 5 µM | 360,000 compounds, 0.81% hits; in the data active = inhibition above about 38%;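 also: enzyme fragment complementation signal reports receptor beta-arrestin coupling in cells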
Target sequence (P32249 whole entry, looked up, the tested form may be a part): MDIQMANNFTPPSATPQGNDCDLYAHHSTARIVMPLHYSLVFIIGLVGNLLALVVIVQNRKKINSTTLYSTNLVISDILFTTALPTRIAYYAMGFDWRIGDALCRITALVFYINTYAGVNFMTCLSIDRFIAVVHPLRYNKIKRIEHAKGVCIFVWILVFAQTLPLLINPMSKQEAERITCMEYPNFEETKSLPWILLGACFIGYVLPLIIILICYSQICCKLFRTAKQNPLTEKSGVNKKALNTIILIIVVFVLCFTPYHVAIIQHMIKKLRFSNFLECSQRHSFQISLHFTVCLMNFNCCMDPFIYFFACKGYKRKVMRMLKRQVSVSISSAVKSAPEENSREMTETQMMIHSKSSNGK
EBI2 antag conf: EBI2 (human) antagonism, single concentration confirmation; shares compounds with EBI2 antag; EBI2 beta-arrestin luminescence, 7a,25-OHC antagonism; inhibition, % at 5 µM; 2,400 compounds, 29% hits; AID 651997;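 active = inhibition of at least 50%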
EBI2 ag: activates EBI2, counter-screen for EBI2 antagonists; AID 652000; shares compounds with EBI2 antag; activation, % at 5 µM; EBI2-expressing cells, agonist mode, luminescence, 60 min; 0% vehicle, 100% 7α,25-dihydroxycholesterol control; 2,400 tested, under 10 active;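 active = activation of at least 50%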
bGal counter: beta-galactosidase inhibition counter-screen | shares compounds with EBI2 antag | purified beta-galactosidase, luminescent Galacton Star, 15 min | inhibition, % at 5 µM | 2,400 compounds, 1% hits;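 active = replicate-average signal at least 3 plate SD below neutral wells, shown as high inhibition, flagging enzyme-inhibiting false positives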;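 also: higher means stronger loss of beta-gal luminescence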
Numbers stand for hits; n = inactive; x = no result given; ! = not active in a repeat. The list is not random: actives were taken first. Their share in the collection is about 1.5%.

SMILES | APJ ag | APJ antagonist | CCR6 antagonist | CXCR6 inh | EBI2 antag | EBI2 antag conf | EBI2 ag | bGal counter
C[C@H](c1ccccc1)N1C[C@H](COCc2ccccc2)Oc2cc(N3CC[C@@H](O)C3)ccc2S1(=O)=O | x | x | x | n | n | x | x | x
CCOC(=O)c1ccc(N=c2sc(C(=O)OC)cc(=O)n2CCCN2CCOCC2)cc1 | n | n | n | n | 68.3 | 67.1! | n | n
C=CCn1c(C2CC2)n[nH]c1=S | n | n | n | n | n | x | x | x
O=C(Nc1ccc(Nc2ccccc2)cc1)c1ccc(Cl)c([N+](=O)[O-])c1 | n | n | n | n | n | x | x | x
CCNC(=O)C[C@@H]1CC[C@@H]2NC[C@@H](O)COC[C@H]2O1 | x | x | x | x | n | x | x | x
COc1ccc2cc(C(c3nnnn3C3CCCCC3)N3CCCCCC3)c3nnnn3c2c1 (stereo unspecified) | n | n | n | n | 54 | n | n | n
CC(=O)N1N=C(c2ccccc2)CC1c1cn(Cc2ccccc2)c2ccccc12 (stereo unspecified) | n | n | n | n | 49.4 | n | n | n
O=C(c1ccc(Cl)cc1)N1CCC(O)(CSc2ccc(Cl)cc2)CC1 | n | n | n | n | 68.8 | 56.5 | n | n
CCc1ccc(/C=C/C(=O)c2ccc(S(=O)(=O)N(C)C)cc2)cc1 | n | n | n | n | 86 | 60 | n | n
COc1ccc(NC(C)=O)cc1S(=O)(=O)NCc1ccc2c(c1)OCO2 | x | x | x | n | n | x | x | x
CCOC(=O)c1c(NC(=O)C2=C(C)NC(=S)NC2c2ccc(C)cc2)sc(C)c1C (stereo unspecified) | n | n | n | n | 92.3 | n | n | n
Cc1ccc(S(=O)(=O)N2CC3C(=O)CC(c4ccccc4)N(S(=O)(=O)c4ccc(C)cc4)C3CC2c2cccc(Cl)c2)cc1 (stereo unspecified) | x | x | x | x | n | x | x | x
CCOC(=O)[C@H](C)N1[C@H](C)[C@H](c2ccccc2)Oc2ccc(Cl)cc2S1(=O)=O | x | x | n | n | 46.0 | n | n | n
CC(C)(C)C(=O)c1c(N)[nH]c(C(=O)c2ccccc2)c1-c1cc2ccccc2nc1Cl | x | x | x | n | n | x | x | x
Cc1ccc(/C=C\c2nccc3c2[nH]c2ccccc23)cc1 | n | n | n | n | 74 | n | n | n
c1ccc(-c2nc(N3CCN(c4ccccc4)CC3)nc(-n3ccnc3)n2)cc1 | n | n | n | n | n | x | x | x
O=C(COC(=O)c1ccco1)NCC1CCCCC1 | n | n | n | n | n | x | x | x
NC(=O)c1cccc(-c2cnc3c(Nc4cccc(OC(F)(F)C(F)F)c4)nccn23)c1 | x | x | x | n | 45 | n | n | n
COc1ccccc1C(=O)N1CCN(C(=O)c2oc3ccc(C)cc3c2C)CC1 | n | n | n | n | 64.5 | n | n | n
COc1ccc(NC(=O)CN2C(=O)NC(C)(C3CC3)C2=O)cc1S(=O)(=O)N1CCOCC1 (stereo unspecified) | n | n | n | n | n | x | x | x
CC(C)c1ccc(C2CC(c3ccc(Br)cc3)=NN2C(N)=S)cc1 (stereo unspecified) | n | n | n | n | 72 | 60 | n | n
CCOc1ccc(CCN2C(=S)N([C@@H](CC(C)C)CN3CCC[C@@H]3CN3C(=S)NC[C@@H]3CC(C)C)C[C@@H]2Cc2ccc(O)cc2)cc1 | x | x | x | n | 47 | n | n | n
Cc1cc(C)n(-c2ccc(C(=O)N3CCN(S(=O)(=O)c4ccc(Br)cc4Cl)CC3)cc2)n1 | x | x | x | n | 92.0 | 65.3 | n | n
O=C(COc1ccc(Br)cc1)N1CCN(S(=O)(=O)/C=C/c2ccccc2)CC1 | n | n | n | n | 92 | 86 | n | n
Oc1ccc(-c2cnc3c(Nc4cccc(OC(F)(F)C(F)F)c4)nccn23)cc1 | x | x | x | n | 73 | n | n | n
SMILES | APJ ag | APJ antagonist | CCR6 antagonist | CXCR6 inh | EBI2 antag | EBI2 antag conf | EBI2 ag | bGal counter
Cc1c(C(=O)N2CCN(S(=O)(=O)c3ccccc3)CC2)oc2ccc(Br)cc12 | n | n | n | n | 57.6 | n | n | n
Nc1c(N)c2ccccc2oc1=O | n | n | n | n | n | x | x | x
COc1cc(/C=C2/C(=O)NN(c3ccccc3)C2=O)cc(Br)c1O | n | n | n | n | n | x | x | x
O=C(OCc1cn([C@H]2C[C@H](c3ccccc3)N(Cc3cccs3)C[C@@H]2O)nn1)c1ccccc1 | x | x | x | n | n | x | x | x
Cc1ccc(NC(=O)OCCN2CCN(Cc3ccccc3)CCC2=O)cc1 | n | n | n | n | n | x | x | x
O=C(c1cc2cc(F)ccc2[nH]1)N1CCc2ccccc2C1 | n | n | n | n | n | x | x | x
S=c1[nH]nc(-c2cc(-c3ccccc3)n[nH]2)n1/N=C/c1ccccc1 | n | n | n | n | 51.1 | n | n | n
COc1ccc(OC)c(S(=O)(=O)N2CCN(CC(O)COc3ccccc3)CC2)c1 (stereo unspecified) | n | n | n | n | 46.3 | n | n | n
CCCNC(=O)c1cc2c(c(-c3cccc(-c4ccc(F)cc4)c3)n1)[C@H](CCO)N(S(=O)C(C)(C)C)C2 (stereo partly specified) | x | x | x | n | 60.8 | n | n | n
CCC(C)c1ccc(NC(=S)Nc2ccc(OC)cc2)cc1 (stereo unspecified) | n | n | n | n | 53 | n | n | n
Cc1c(C(=O)NCc2ccc(C#N)cc2)sc(=O)n1Cc1ccccn1 | x | x | x | n | n | x | x | x
O=C(NCCc1cccs1)Nc1ccc2nc([C@@H]3O[C@H](CO)[C@@H](O)[C@H]3O)[nH]c2c1 | x | x | x | n | n | x | x | x
COc1ccccc1N1CCN(C(=O)c2cc(=O)c3ccc(C)cc3o2)CC1 | n | n | n | n | n | x | x | x
Nc1c(S(=O)(=O)c2ccccc2)c2nc3ccccc3nc2n1/N=C/c1cccc(O)c1 | n | n | n | n | 68.4 | n | n | n
Cc1ccc(C(=O)NCCN2CCC(n3c(=O)[nH]c4ccccc43)CC2)cc1F | x | x | x | n | n | x | x | x
COc1cccc(C(O)C2OC(=O)c3ccccc32)c1OC (stereo unspecified) | n | n | n | n | n | x | x | x
Cc1c(Br)cccc1NC(=O)C1(C)CCN1CCc1ccccc1 (stereo unspecified) | x | x | x | n | n | x | x | x
NC(=O)C1CCCN1Cc1ccc2c(c1)OCO2 (stereo unspecified) | x | x | n | n | n | x | x | x
CC(C)(C)c1ccc(C(=O)NCCC(=O)Nc2cc(Cl)ccc2N2CCOCC2)cc1 | n | n | n | n | n | x | x | x
COc1ccc(S(=O)(=O)N2CCN(C(=O)NCc3ccc(C)cc3)CC2)cc1 | n | n | n | n | 77.1 | 59.9 | n | n
C/C(=N/Nc1ccc([N+](=O)[O-])cc1)c1ccc(C)cc1C | n | n | n | n | n | x | x | x
COc1cccc(SCC2(O)CCN(C(=O)c3ccc(Cl)cc3)CC2)c1 | n | n | n | n | 55.2 | n | n | n
Cc1ccc(C2CC(=O)C=C(Nc3ccc(Cl)cc3)C2)cc1 (stereo unspecified) | n | n | n | n | 74.6 | 64.4 | n | n
CC(C)Sc1nc2sc(-c3ccccc3)cc2c(=O)n1N | n | n | n | n | 51 | n | n | n

Assay outcomes as filed in PubChem BioAssay.
